Measurements collected from several papers.
Protocols differ between the studies behind these lines.
Target: Serine/threonine-protein kinase Nek6 (NEK6, Homo sapiens, UniProt Q9HC98)
Effect on: enzyme activity
Mode: inhibitor

Compound | technique | concentration | remaining activity [%]
CC(C)(C)c1nc2c(s1)c1nc(N)ncc1c1ccc(NS(=O)(=O)c3c(F)cccc3F)c(F)c12 | radiometric | 1 µM | 96
Nc1nc(Nc2ccccc2)sc1C(=O)c1c(F)cccc1F | – | 10 µM | 97
Cc1ccc(C(=O)Nc2ccc(CN3CCN(C)CC3)c(C(F)(F)F)c2)cc1C#Cc1cnc2cccnn12 | – | 23.5 nM | 100
O=C(Nc1cnn(-c2csc(C(=O)NC3COC3)c2)c1)Nc1c(F)cccc1Cl | – | 5 µM | 86.8
Cc1[nH]c(/C=C2\C(=O)Nc3ccc(F)cc32)c(C)c1C(=O)N[C@H]1CCN(C(=O)N(C)C)C1 | – | 1 µM | 126
Oc1cccc(-c2nc(N3CCOCC3)c3oc4ncccc4c3n2)c1 | – | 10 µM | 87
Cc1ccc(Nc2nccc(N(C)c3ccc4c(C)n(C)nc4c3)n2)cc1S(N)(=O)=O | – | 0.5 µM | 96.1
CCN(CC)CCNC(=O)c1c(C)[nH]c(/C=C2\C(=O)Nc3ccc(F)cc32)c1C | – | 0.1 µM | 99
Nc1nc(NC2CCCCC2)sc1C(=O)c1ccccc1 | – | 10 µM | 113
Cn1c(=O)n(-c2ccc(C(C)(C)C#N)cc2)c2c3cc(-c4cnc5ccccc5c4)ccc3ncc21 | – | 10 µM | 95
O=C(Nc1cnn(-c2csc(C(=O)NC3COC3)c2)c1)Nc1ccccc1Cl | – | 5 µM | 99.6
COc1cc(Nc2cnc(C#N)c(O[C@H](C)CN(C)C)n2)ncc1-c1cnn(C)c1 | radiometric | 10 µM | 96
